Data published in ChEMBL document CHEMBL1144917, “Synthetic, nondegradable diadenosine polyphosphates and diinosine polyphosphates: their effects on insulin-secreting cells and cultured vascular smooth muscle cells” (J Med Chem, 2003).

How the values were obtained:
INS1 [1] = assay: Percent of compound radioactivity ([3H]-Ap4A Degradation), determined in the incubation medium of INS-1 cell membranes; type: functional, cell-based; parameters: concentration or dose not given beside the values
Summary of the method: (§1)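 Membranes from half-confluent INS-1 cells incubated 10 min at 37 °C in KRH buffer with 5.6 mM glucose, 0.31 μM [3H]Ap4A, with or without 30 μM unlabeled nucleotide. Medium aliquot mixed with unlabeled standards, TLC on silica gel in dioxane/conc. ammonia/water (6:1:4) for 2 h. UV-located spots cut out and scintillation counted. Reported as percent of radioactivity per species; mean ± SE of two experiments.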

INS1 [2] = assay: Percent of compound radioactivity ([3H]-Ap4A Degradation), in presence of added Ap4A, in the incubation medium of INS-1 cell membranes; type: functional, cell-based; parameters: concentration or dose not given beside the values; summary of the method: as §1
INS1 [3] = assay: Percent of compound radioactivity ([3H]-Ap4A Degradation), in presence of added Ap(s)pCHClpp(s)A, in the incubation medium of INS-1 cell membranes; type: functional, cell-based; summary of the method: as §1
Rattus norvegicus [4] = organism: Rattus norvegicus; assay: Percent of compound radioactivity ([3H]-Ap4A Degradation), in presence of added Ap(s)pCH2pp(s)A, in heparinized rat plasma; type: functional; parameters: concentration or dose not given beside the values
Summary of the method: (§2)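 Heparinized rat plasma (40 μL) incubated 15 min with 10 nM [3H]Ap4A plus 3 μL saline or 3 μL of a 1 mM analogue solution. Products resolved by TLC on silica gel in dioxane/conc. ammonia/water (6:1:4) alongside unlabeled standards, and spots scintillation counted. Reported as percent of radioactivity per species; mean ± SE of two experiments.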

Rattus norvegicus [5] = organism: Rattus norvegicus; assay: Percent of compound radioactivity ([3H]-Ap4A Degradation) in heparinized rat plasma (saline); type: functional; summary of the method: as §2
Rattus norvegicus [6] = organism: Rattus norvegicus; assay: Percent of compound radioactivity ([3H]-Ap4A Degradation), in presence of added Ap(s)pCHClpp(s)A, in heparinized rat plasma; type: functional; parameters: concentration or dose not given beside the values; summary of the method: as §2
INS1 [7] = assay: Percent of compound radioactivity ([3H]-Ap4A Degradation), in presence of added Ap(s)pCH2pp(s)A, in the incubation medium of INS-1 cell membranes; type: functional, cell-based; summary of the method: as §1

## Nc1ncnc2c1ncn2[C@@H]1O[C@H](CO)[C@@H](O)[C@H]1O
INS1 [1]
  Radioactivity: 22.4%
INS1 [2]
  Radioactivity: 15.1%
INS1 [3]
  Radioactivity: 14.3%
Rattus norvegicus [4]
  Radioactivity: < 1%
Rattus norvegicus [5]
  Radioactivity: < 1%
Rattus norvegicus [6]
  Radioactivity: < 1%
INS1 [7]
  Radioactivity: 19.4%

## Nc1ncnc2c1ncn2[C@@H]1O[C@H](COP(=O)(O)OP(=O)(O)O)[C@@H](O)[C@H]1O
INS1 [1]
  Radioactivity: 11.3%
INS1 [2]
  Radioactivity: 7.8%
INS1 [3]
  Radioactivity: 8.8%
Rattus norvegicus [4]
  Radioactivity: 27.4%
Rattus norvegicus [5]
  Radioactivity: 22.3%
Rattus norvegicus [6]
  Radioactivity: 30.6%
INS1 [7]
  Radioactivity: 9.3%

## Nc1ncnc2c1ncn2[C@@H]1O[C@H](COP(=O)(O)OP(=O)(O)OP(=O)(O)OP(=O)(O)OC[C@H]2O[C@@H](n3cnc4c(N)ncnc43)[C@H](O)[C@@H]2O)[C@@H](O)[C@H]1O
INS1 [1]
  Radioactivity: 52.4%
INS1 [2]
  Radioactivity: 70%
INS1 [3]
  Radioactivity: 61.3%
Rattus norvegicus [4]
  Radioactivity: 31.6%
Rattus norvegicus [5]
  Radioactivity: 21.5%
Rattus norvegicus [6]
  Radioactivity: 26.5%
INS1 [7]
  Radioactivity: 54.9%

## Nc1ncnc2c1ncn2[C@@H]1O[C@H](COP(=O)(O)O)[C@@H](O)[C@H]1O
INS1 [1]
  Radioactivity: 5.3%
INS1 [2]
  Radioactivity: 0.8%
Rattus norvegicus [4]
  Radioactivity: 1.98%
Rattus norvegicus [5]
  Radioactivity: 2.4%
Rattus norvegicus [6]
  Radioactivity: 2.31%

## Nc1ncnc2c1ncn2[C@@H]1O[C@H](COP(=O)(O)OP(=O)(O)OP(=O)(O)O)[C@@H](O)[C@H]1O
INS1 [1]
  Radioactivity: 8.4%
INS1 [2]
  Radioactivity: 4%
Rattus norvegicus [4]
  Radioactivity: 37.6%
Rattus norvegicus [5]
  Radioactivity: 42.1%
Rattus norvegicus [6]
  Radioactivity: 40.5%
INS1 [7]
  Radioactivity: 8.2%
